Paper PMC12091843 (Chemmedchem, 2025)
Values after ≈ are worked out from the molar mass of the structure shown. Read-outs that look alike come from different tables or passages of the source.

Columns and labels:
[1] = target: AB ATP synthase (UniProt A3M139+B2I0Z6); format: biochemical, Acinetobacter baumannii; conditions: for Inhibition of AB ATP synthase (in words): even at high / highest concentrations tested
[2] = target: PA ATP synthase (Pseudomonas aeruginosa, UniProt Q9HT14+Q9HT15); test: biochemical; conditions: for Inhibition of PA ATP synthase (in words): even at high / highest concentrations tested
[3] = test system: MT ATP synthase; conditions: cited from earlier work
[4] = test system: AB 17978; test: Broth microdilution antibacterial activity; format: cell-based; conditions: Acinetobacter baumannii, read-out: MIC AB 17978
[5] = test system: PA 2108 (MDR); test: Broth microdilution antibacterial activity; format: cell-based, Pseudomonas aeruginosa; conditions: for MIC: Pseudomonas aeruginosa; for Antibacterial activity against PA (in words): highest concentration tested
[6] = test system: AB 1605 (MDR); test: Broth microdilution antibacterial activity; format: cell-based; conditions: Acinetobacter baumannii, read-out: MIC AB 1605 (MDR)
[7] = test system: AB (17978 and 1605); test: Broth microdilution antibacterial activity, AB strains summarised in the text; format: cell-based, Acinetobacter baumannii; conditions: for Antibacterial activity against AB strains (in words): highest concentration tested; for MIC: Acinetobacter baumannii, read-out: MICs against AB, one or both strains tested
[8] = test system: PA ETC; test: Inhibition of NADH-driven H+ pumping of the ETC in PA inverted vesicles; format: biochemical, Pseudomonas aeruginosa
In short: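 Inverted inner-membrane vesicles came from P. aeruginosa ATCC 9027 (LB, 37°C, 150 rpm, late exponential). Cells were homogenizer-lysed in Tris-HCl pH 7.5/MgCl2/glycerol buffer, cleared at 9,000 x g, and vesicles pelleted at 169,000 x g. Assay used vesicles at 0.5 mg/mL in HEPES/300 mM KCl pH 7.5 with ACMA and test compound in DMSO. NADH to 0.8 mM started pumping; nigericin stopped it. Fluorescence Ex 415/Em 485 nm; percent quenching normalized to no-inhibitor control.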

Row | Structure (SMILES) | MIC [4] [µg/mL] | MIC ([5]; read-out: MIC PA 2108 (MDR)) [µg/mL] | MIC [6] [µg/mL] | MIC [7] [µg/mL] | further results
1 | COc1nc2ccc(Br)cc2cc1[C@@H](c1ccccc1)[C@@](O)(CCN(C)C)c1cccc2ccccc12 [BDQ, bedaquiline, reference compound] |  |  |  |  | Inhibition of AB ATP synthase (in words) [1]: does not fully inhibit; Inhibition of PA ATP synthase (in words) [2]: does not fully inhibit; Potency against MT ATP synthase (in words) [3]: nanomolar potency
2 | O=C(N[C@H](CO)[C@H](O)c1ccc([N+](=O)[O-])cc1)C(Cl)Cl [Chloramphenicol, reference compound] | 64 (≈ 198 µM) | 64 (≈ 198 µM) |  |  | 
3 | c1ccc(CSc2nc3ccccc3cc2CNCc2ccc(N3CCCCC3)cc2)cc1 [WSA248, 1‐(2‐(benzylthio)quinolin‐3‐yl)‐N‐(4‐(piperidin‐1‐yl)benzyl)methanamine] | > 128 | > 128 | > 128 |  | Inhibition of AB ATP synthase (in words) [1]: no significant inhibition; Inhibition of PA ATP synthase (in words) [2]: no significant inhibition; Antibacterial activity against PA (in words) [5]: inactive; Antibacterial activity against AB strains (in words) [7]: inactive
4 | c1ccc(CSc2nc3ccccc3cc2CNCc2ccc(CN3CCCC3)cc2)cc1 [WSA249, 1‐(2‐(benzylthio)quinolin‐3‐yl)‐N‐(4‐(pyrrolidin‐1‐ylmethyl)benzyl)methanamine] | 32 (≈ 70.5 µM) | 16 (≈ 35.3 µM) | 64 (≈ 141 µM) |  | MIC ([5]; read-out: MIC against MDR PA): 16 µg/mL (≈ 35.3 µM)
5 | CN1CCN(CCNCc2cc3ccccc3nc2SCc2ccccc2)CC1 [WSA250, N‐((2‐(benzylthio)quinolin‐3‐yl)methyl)‐2‐(4‐methylpiperazin‐1‐yl)ethan‐1‐amine] | 64 (≈ 157 µM) | 64 (≈ 157 µM) | 128 (≈ 315 µM) |  | 
6 | CCN1CCC(CCNCc2cc3cc(OC)c(OC)c(OC)c3nc2SCc2ccccc2)CC1 [WSA251, N‐((2‐(benzylthio)‐6,7,8‐trimethoxyquinolin‐3‐yl)methyl)‐2‐(1‐ethylpiperidin‐4‐yl)ethan‐1‐amine] | 128 (≈ 251 µM) | 128 (≈ 251 µM) | > 128 |  | Fold less potent than WSA236 against PA (antibacterial) ([5]; MIC comparison): 4 fold; Fold less potent than WSA236 against AB (antibacterial) ([7]; MIC comparison): 2 fold
7 | COc1cc2cc(CNCCC3CCN(C4CCCC4)CC3)c(SCc3ccccc3)nc2c(OC)c1OC [WSA252, N‐((2‐(benzylthio)‐6,7,8‐trimethoxyquinolin‐3‐yl)methyl)‐2‐(1‐cyclopentylpiperidin‐4‐yl)ethan‐1‐amine] | 64 (≈ 116 µM) | 64 (≈ 116 µM) |  |  | 
8 | COc1cc2cc(CNCCN3CCN(C)CC3)c(SCc3ccccc3)nc2c(OC)c1OC [WSA253, N‐((2‐(benzylthio)‐6,7,8‐trimethoxyquinolin‐3‐yl)methyl)‐2‐(4‐methylpiperazin‐1‐yl)ethan‐1‐amine] | 128 (≈ 258 µM) | 128 (≈ 258 µM) | > 128 |  | Fold improvement of IC50 for AB by trimethoxy modification [1]: 3 fold; Fold worsening of IC50 for PA by trimethoxy modification [2]: ~3 fold
9 | CCN1CCC(CCNCc2cc3cc(Br)ccc3nc2SCc2ccccc2)CC1 [WSA254, N‐((2‐(benzylthio)‐6‐bromoquinolin‐3‐yl)methyl)‐2‐(1‐ethylpiperidin‐4‐yl)ethan‐1‐amine] | 16 (≈ 32.1 µM) | 32 (≈ 64.2 µM) |  | 8 to 16 (≈ 16 to 32.1 µM) | 
10 | Brc1ccc2nc(SCc3ccccc3)c(CNCCC3CCN(C4CCCC4)CC3)cc2c1 [WSA255, N‐((2‐(benzylthio)‐6‐bromoquinolin‐3‐yl)methyl)‐2‐(1‐cyclopentylpiperidin‐4‐yl)ethan‐1‐amine] | 16 (≈ 29.7 µM) | 32 (≈ 59.4 µM) |  | 8 to 16 (≈ 14.9 to 29.7 µM) | IC50 [2]: 427 nM; Fold less potent against the ETC compared to ATP synthase ([8]; PA ETC IC50 versus PA ATP synthase IC50): more than 7 fold; PA ETC IC50 ([8]; PA vesicles, dose response fit): 1.7 µg/mL
11 | Brc1ccc2nc(SCc3ccccc3)c(CNCc3ccc(CN4CCCC4)cc3)cc2c1 [WSA256, 1‐(2‐(benzylthio)‐6‐bromoquinolin‐3‐yl)‐N‐(4‐(pyrrolidin‐1‐ylmethyl)benzyl)methanamine] | > 128 | > 128 | > 128 |  | Antibacterial activity against PA (in words) [5]: inactive; Antibacterial activity against AB strains (in words) [7]: inactive
12 | CN1CCN(CCNCc2cc3cc(Br)ccc3nc2SCc2ccccc2)CC1 [WSA257, N‐((2‐(benzylthio)‐6‐bromoquinolin‐3‐yl)methyl)‐2‐(4‐methylpiperazin‐1‐yl)ethan‐1‐amine] | 8 (≈ 16.5 µM) | 16 (≈ 33 µM) | 16 (≈ 33 µM) | 8 to 16 (≈ 16.5 to 33 µM) | IC50 [2]: 268 nM; MIC ([5]; read-out: MIC against MDR PA): 16 µg/mL (≈ 33 µM)
13 | CCN1CCC(CCNCc2cc3cc(-c4ccccc4)ccc3nc2SCc2ccccc2)CC1 [WSA261, N‐((2‐(benzylthio)‐6‐phenylquinolin‐3‐yl)methyl)‐2‐(1‐ethylpiperidin‐4‐yl)ethan‐1‐amine] | 8 (≈ 16.1 µM) | 64 (≈ 129 µM) | 16 (≈ 32.3 µM) | 8 to 16 (≈ 16.1 to 32.3 µM) | 
14 | c1ccc(CSc2nc3ccc(-c4ccccc4)cc3cc2CNCCC2CCN(C3CCCC3)CC2)cc1 [WSA262, N‐((2‐(benzylthio)‐6‐phenylquinolin‐3‐yl)methyl)‐2‐(1‐cyclopentylpiperidin‐4‐yl)ethan‐1‐amine] | 32 (≈ 59.7 µM) | 64 (≈ 119 µM) |  |  | 
15 | c1ccc(CSc2nc3ccc(-c4ccccc4)cc3cc2CNCc2ccc(CN3CCCC3)cc2)cc1 [WSA269, 1‐(2‐(benzylthio)‐6‐phenylquinolin‐3‐yl)‐N‐(4‐(pyrrolidin‐1‐ylmethyl)benzyl)methanamine] | > 128 | > 128 | > 128 |  | Antibacterial activity against PA (in words) [5]: inactive; Antibacterial activity against AB strains (in words) [7]: inactive
16 | CN1CCN(CCNCc2cc3cc(-c4ccccc4)ccc3nc2SCc2ccccc2)CC1 [WSA270, N‐((2‐(benzylthio)‐6‐phenylquinolin‐3‐yl)methyl)‐2‐(4‐methylpiperazin‐1‐yl)ethan‐1‐amine] | 16 (≈ 33.1 µM) | 32 (≈ 66.3 µM) |  | 8 to 16 (≈ 16.6 to 33.1 µM) | 
